Among the data in ChEMBL document CHEMBL1135528, “Monocyclic human tachykinin NK-2 receptor antagonists as evolution of a potent bicyclic antagonist: QSAR and site-directed mutagenesis studies” (J Med Chem, 2002) are KD/Ki and UB values, retold here.

Assay [1] has as its system T1, Substance-K receptor (Homo sapiens), P21452 [C167A].
T1 sequence (whole entry): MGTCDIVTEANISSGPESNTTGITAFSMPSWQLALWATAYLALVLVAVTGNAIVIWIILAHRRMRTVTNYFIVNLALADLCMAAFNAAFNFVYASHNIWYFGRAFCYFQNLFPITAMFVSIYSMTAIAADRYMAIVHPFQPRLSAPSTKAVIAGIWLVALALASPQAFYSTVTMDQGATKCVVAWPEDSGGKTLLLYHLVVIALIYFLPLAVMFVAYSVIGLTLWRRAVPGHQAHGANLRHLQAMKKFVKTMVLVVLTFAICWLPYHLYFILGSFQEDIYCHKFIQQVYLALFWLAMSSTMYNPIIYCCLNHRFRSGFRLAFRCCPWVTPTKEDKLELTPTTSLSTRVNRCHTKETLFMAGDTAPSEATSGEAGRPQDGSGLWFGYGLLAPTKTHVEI
Description: Binding affinity against C167A human neurokinin-2 receptor (hNK-2R) using [3H]SR-48,968 as a radioligand. In a few lines: (§1)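 Radioligand [3H]SR48968 was incubated for 30 min at 20 °C with membranes from stably transfected wild-type or mutant hNK-2R cells, in Tris-HCl 50 mM pH 7.4 buffer with protease inhibitors, NaCl, MnCl2 and BSA. Test ligands ranged 0.3 pM–10 μM, with nonspecific binding in 1 mM unlabeled ligand. Filtration through PEI-soaked filters was followed by scintillation counting. pKi was derived by curve fitting, duplicate determinations.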

Assay [2] has the same test system. Nature of the assay: Binding affinity against C167A human neurokinin-2 receptor (hNK-2R) using [3H]nepadutant as a radioligand; UB is Undetectable Binding. A digest of the protocol: (§2)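 Membranes from cells stably transfected with wild-type or mutant hNK-2R, incubated with [3H]nepadutant for 60 min at 20 °C in 50 mM Tris-HCl pH 7.4 containing peptidase inhibitors, 150 mM NaCl, 5 mM MnCl2 and 1 g/L BSA. Competitors ranged 0.3 pM–10 μM. Nonspecific binding was defined with 1 mM unlabeled ligand. Bound label was collected by filtration and counted. Means from ≥3 duplicate experiments.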

For assay [3], the system named is Substance-K receptor (Homo sapiens), P21452 [F168A]. Description: Binding affinity against F168A human neurokinin-2 receptor (hNK-2R) using [3H]-nepadutant as a radioligand. In a few lines:
as §2

For assay [4], the system named is Substance-K receptor (Homo sapiens), P21452 [H198A]. Nature of the assay: Binding affinity against H198A human neurokinin-2 receptor (hNK-2R) using [3H]nepadutant as a radioligand. In a few lines: as §2
The test system of assay [5] is Substance-K receptor (Homo sapiens), P21452 [Q109A]. Nature of the assay: Binding affinity against Q109A human neurokinin-2 receptor (hNK-2R) using [3H]nepadutant as a radioligand. A digest of the protocol:
as §2

The test system of assay [6] is Substance-K receptor (Homo sapiens), P21452 [S164A]. Nature of the assay: Binding affinity against S164A human neurokinin-2 receptor (hNK-2R) using [3H]nepadutant as a radioligand. In a few lines:
as §2

Assay [7] concerns T2, Substance-K receptor (Homo sapiens), P21452 [S170A].
T2 sequence (whole entry): T1 sequence (whole entry) with A167C, S170A
Nature of the assay: Binding affinity against S170A human neurokinin-2 receptor (hNK-2R) using [3H]nepadutant as a radioligand. In a few lines: as §2

The subject of assay [8] is T3, Substance-K receptor (Homo sapiens), P21452 [W263A].
T3 sequence (whole entry): T1 sequence (whole entry) with A167C, W263A
Nature of the assay: Binding affinity against W263A human neurokinin-2 receptor (hNK-2R) using [3H]SR-48,968 as a radioligand. A digest of the protocol: as §1

Assay [9] deals with Substance-K receptor (Homo sapiens), P21452 [Y107A]. Nature of the assay: Binding affinity against Y107A human neurokinin-2 receptor (hNK-2R) using [3H]nepadutant as a radioligand. A digest of the protocol: as §2
Assay [10] deals with Substance-K receptor (Homo sapiens), P21452 [Y169A]. Nature of the assay: Binding affinity against Y169A human neurokinin-2 receptor (hNK-2R) using [3H]nepadutant as a radioligand. In a few lines: as §2
Assay [11] deals with Substance-K receptor (Homo sapiens), P21452 [Y206F]. Nature of the assay: Binding affinity against Y206F human neurokinin-2 receptor (hNK-2R) using [3H]nepadutant as a radioligand. In a few lines:
as §2

Assay [12] relates to T4, Substance-K receptor (Homo sapiens), P21452 [Y266F].
T4 sequence (whole entry): T1 sequence (whole entry) with A167C, Y266F
Nature of the assay: Binding affinity against Y266F human neurokinin-2 receptor (hNK-2R) using [3H]nepadutant as a radioligand; UB is Undetectable Binding. In a few lines:
as §2

For assay [13], the system named is Substance-K receptor (Homo sapiens), P21452 [Y269F]. Description: Binding affinity against Y269F human neurokinin-2 receptor (hNK-2R) using [3H]nepadutant as a radioligand. In a few lines: as §2
Assay [14] concerns Substance-K receptor (Homo sapiens), P21452 [Y289T]. Description: Binding affinity against Y289T human neurokinin-2 receptor (hNK-2R) using [3H]nepadutant as a radioligand. In a few lines:
as §2

Assay [15] relates to T2, Substance-K receptor (Homo sapiens), P21452 [S170A].

Substitutions are numbered along the chain they refer to. Active and inactive are the calls of the source. No cut-off for these calls is given here. Where a SMILES comes first, the peptide text is derived from it. Bridges are numbered along the chain shown (N, C = ends). [ ]: non-standard residue; d: D form. The star is where a group is joined. NH(β-GlcNAc) = CC(=O)N[C@@H]1[C@@H](O)[C@H](O)[C@@H](CO)O[C@H]1N*; Dap = NC[C@H](N)C(=O)O

Substance-K receptor (Homo sapiens), P21452 [Q109A], sequence (P21452 whole entry Q109A): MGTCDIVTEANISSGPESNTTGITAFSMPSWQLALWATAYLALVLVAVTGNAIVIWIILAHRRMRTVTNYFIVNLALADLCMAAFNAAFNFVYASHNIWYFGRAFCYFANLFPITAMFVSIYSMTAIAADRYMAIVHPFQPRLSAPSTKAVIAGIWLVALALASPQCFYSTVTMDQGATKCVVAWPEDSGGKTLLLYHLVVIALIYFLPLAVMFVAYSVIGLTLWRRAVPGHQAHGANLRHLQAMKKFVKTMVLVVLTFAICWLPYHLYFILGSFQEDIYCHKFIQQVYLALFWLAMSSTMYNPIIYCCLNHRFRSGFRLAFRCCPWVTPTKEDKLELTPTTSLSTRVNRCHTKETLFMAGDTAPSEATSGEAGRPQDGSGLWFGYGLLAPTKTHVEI
Substance-K receptor (Homo sapiens), P21452 [Y269F], sequence (P21452 whole entry Y269F): as the sequence (P21452 whole entry Q109A) above, with A109Q, Y269F counted along it
Substance-K receptor (Homo sapiens), P21452 [F168A], sequence (P21452 whole entry F168A): as the sequence (P21452 whole entry Q109A) above, with A109Q, F168A counted along it
Substance-K receptor (Homo sapiens), P21452 [Y169A], sequence (P21452 whole entry Y169A): as the sequence (P21452 whole entry Q109A) above, with A109Q, Y169A counted along it
Substance-K receptor (Homo sapiens), P21452 [H198A], sequence (P21452 whole entry H198A): as the sequence (P21452 whole entry Q109A) above, with A109Q, H198A counted along it
Substance-K receptor (Homo sapiens), P21452 [Y107A], sequence (P21452 whole entry Y107A): as the sequence (P21452 whole entry Q109A) above, with Y107A, A109Q counted along it
Substance-K receptor (Homo sapiens), P21452 [Y206F], sequence (P21452 whole entry Y206F): as the sequence (P21452 whole entry Q109A) above, with A109Q, Y206F counted along it
Substance-K receptor (Homo sapiens), P21452 [S164A], sequence (P21452 whole entry S164A): as the sequence (P21452 whole entry Q109A) above, with A109Q, S164A counted along it
Substance-K receptor (Homo sapiens), P21452 [Y289T], sequence (P21452 whole entry Y289T): as the sequence (P21452 whole entry Q109A) above, with A109Q, Y289T counted along it

As for `CC(=O)N[C@@H]1[C@@H](O)[C@H](O)[C@@H](CO)O[C@H]1NC(=O)C[C@@H]1NC(=O)[C@H](CC(C)C)NC(=O)[C@@H]2CNC(=O)C[C@H](NC1=O)C(=O)N[C@@H](Cc1c[nH]c3ccccc13)C(=O)N[C@@H](Cc1ccccc1)C(=O)N2` (cyclo(D(NH(β-GlcNAc))DWF[Dap]L); lactam 2-5), the KD/Ki is over 10000 nM in assay [1]; 4.1 nM in assay [3]; 11.5 nM in assay [4]; 0.85 nM in assay [5]; 2.6 nM in assay [6]; 1.5 nM in [7]. In addition, the KD/Ki in assay [8] is 502 nM; in [9] it was 0.75 nM; in assay [10] it was 4.1 nM; in assay [11], 1.1 nM; in assay [13] it was 1.7 nM; in assay [14], 11.2 nM. Moreover, the KD/Ki in assay [15] came out at 1.9 nM. In addition, the UB result in assay [2] and in assay [12] was “inactive” each time.
